The source of these data is paper PMC9082781 (ACS infectious diseases, 2021).

Each structure is given as a SMILES string. In brackets after ≈: the same amount, converted by molar mass. Like-named read-outs stand apart in the source and are kept apart here. Non-standard residues stand in square brackets, D forms with d. Residues, ends and D or L forms follow the SMILES beside them. *: point of attachment. Decanoyl = CCCCCCCCCC(=O)*; Octanoyl = CCCCCCCC(=O)*

The test system of data set [1] is Klebsiella pneumonia ATCC 13883. The data set is classed as cell-based, Klebsiella pneumoniae.
The subject of data set [2] is P. aeruginosa PAO1. It counts as cell-based, Pseudomonas aeruginosa.
The subject of data set [3] is E. coli ATCC25922.
The test system of data set [4] is S. aureus USA300 LAC. Conditions: for MIC SA: USA300; for Minimal inhibitory concentration (MIC): USA300, pH 7.4.
The test system of data set [5] is E. coli ATCC25922. Conditions: LL-37; ref [36]; cited from earlier work.
Data set [6] has as its system Klebsiella pneumonia ATCC 13883. Conditions: LL-37; ref [36]; cited from earlier work.
In data set [7] the test system is P. aeruginosa PAO1. Conditions: LL-37; ref [36]; cited from earlier work.
Data set [8] has as its system human red blood cells. Conditions: LL-37; ref [36]; cited from earlier work.
The subject of data set [9] is S. aureus USA300 LAC. The experiment in a line: Resistance development, multiple passage experiment. It counts as cell-based, Staphylococcus aureus. Conditions: 14 days/passages at sub-MIC; average of three independent experiments.
In data set [10] the test system is human red blood cells. The data set is classed as cell-based. Conditions: red cells of human, 1 h.
The next data set has as its target S. aureus V8 protease (Staphylococcus aureus, UniProt P0C1U8). The data set is classed as in vitro ADME. Conditions: 10 mM PBS pH 7.4, 37 °C, 3 h and 1 day, SDS-PAGE, Coomassie.
A further data set addresses fungal proteinase K (Parengyodontium album, UniProt P06873). The experiment in a line: Protease stability by SDS-PAGE, proteinase K. It counts as in vitro ADME. Conditions: 10 mM PBS pH 7.4, 37 °C, 1 day, Coomassie.
The subject of data set [11] is S. aureus USA300 LAC. The experiment in a line: Bacterial membrane permeation. It counts as cell-based, Staphylococcus aureus. Conditions: 12.5 μM, 37 °C, fluorescence read every 5 min. An outline of the steps: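 Exponential-phase S. aureus USA300 at final OD600 ~0.1 in TSB or PBS, with propidium iodide (20 μM as added) and serially diluted peptide (12.5 μM in figure). Daptomycin and rifamycin serve as controls. Incubated at 37 °C with 100 rpm shaking in a plate reader. Fluorescence (ex 584/em 620 nm) read every 5 min for 24 cycles; average values plotted.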

The test system of the next data set is HaCaT cells. The data set is classed as cell-based, human.
Another data set concerns C57BL/6 mice. The experiment in a line: In vivo toxicity. Details: species or system mouse.
Data set [12] relates to S. aureus USA300 LAC. The experiment in a line: Systemic efficacy in neutropenic murine infection model. The data set is classed as in vivo, mouse. Conditions: neutropenic mice, single dose 5 mg/kg i.p., n = 8, vs untreated. An outline of the steps:
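Female C57BL/6 mice, 6 weeks old, made neutropenic with cyclophosphamide (day 1 150 mg/kg, day 4 100 mg/kg). Day 5: i.p. infection with ~2×10⁶ CFU S. aureus USA300. Single i.p. peptide dose 2 h later. Spleen, liver, lung and kidney weighed, homogenized in PBS, diluted, plated on blood agar (37 °C, overnight). CFU per tissue; Mann-Whitney test.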

Data set [13] concerns MCP-1, IL-17A, IL-10, TNF-α. The experiment in a line: Cytokine levels in tissues surrounding catheters. Conditions: tissue surrounding catheter, day 3 after peptide treatment. It counts as in vivo, mouse. A digest of the protocol: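 Catheter biofilm mouse model under ketamine/xylazine (100/10 mg/kg) anesthesia. Peptide 15 mg/kg injected at five sites in and around the catheter 2 h post infection. Untreated infected and uninfected-catheter groups included. Day 3: CO₂ euthanasia, peri-catheter tissue harvested and homogenized, stored at −80 °C. Cytokines quantified by individual mouse cytokine ELISA kits in duplicate with standards.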

Chain of S. aureus V8 protease (P0C1U8 69-336): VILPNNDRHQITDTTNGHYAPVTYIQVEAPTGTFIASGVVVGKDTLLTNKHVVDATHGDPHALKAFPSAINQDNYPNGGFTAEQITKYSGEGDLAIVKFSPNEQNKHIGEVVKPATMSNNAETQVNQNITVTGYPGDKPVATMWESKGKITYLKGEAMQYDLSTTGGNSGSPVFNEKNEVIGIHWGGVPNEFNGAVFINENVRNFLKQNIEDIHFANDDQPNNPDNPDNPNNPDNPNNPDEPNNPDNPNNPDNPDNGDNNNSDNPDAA
Chain of fungal proteinase K (P06873 106-384): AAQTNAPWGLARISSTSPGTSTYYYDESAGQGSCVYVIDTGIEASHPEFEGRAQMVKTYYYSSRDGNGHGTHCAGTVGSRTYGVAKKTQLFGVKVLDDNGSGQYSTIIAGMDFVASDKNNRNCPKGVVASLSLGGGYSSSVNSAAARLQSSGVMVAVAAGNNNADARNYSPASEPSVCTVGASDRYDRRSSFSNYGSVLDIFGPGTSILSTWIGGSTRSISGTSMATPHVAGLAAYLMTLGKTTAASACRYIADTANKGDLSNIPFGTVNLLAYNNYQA

Turning to `CCCCCCCC(=O)N[C@H](CCCCN)C(=O)N[C@H](CCCNC(=N)N)C(=O)N[C@@H](C(=O)N[C@H](Cc1c[nH]c2ccccc12)C(=O)N[C@H](CCC(N)=O)C(=O)N[C@H](CCCNC(=N)N)C(=O)N[C@@H](C(=O)N[C@H](CCCCN)C(=O)N[C@H](CC(=O)O)C(=O)N[C@H](Cc1ccccc1)C(N)=O)[C@H](C)CC)[C@H](C)CC` [Peptide C8-KR10d] (Octanoyl-[dK][dR][dI][dW][dQ][dR][dI][dK][dD][dF]-NH2; C-terminus assumed), the “MIC KP” value in data set [1] worked out at 12.5 µM (≈ 18.9 µg/mL). Moreover, the “MIC PA” value against P. aeruginosa PAO1 [2] was 12.5 µM (≈ 18.9 µg/mL). Also, the “MIC EC” value in the data set with E. coli ATCC25922 [3] came out at 6.2 µM (≈ 9.39 µg/mL). Besides, in the data set with S. aureus USA300 LAC [4], the “MIC SA” value was determined as 3.1 µM (≈ 4.7 µg/mL) and the “Minimal inhibitory concentration (MIC)” value came out at 3.1 µM (≈ 4.7 µg/mL).

For the compound `CC[C@H](C)[C@H](NC(=O)[C@H](CCCCN)NC(=O)[C@H](CCC(=O)O)NC(=O)[C@H](CCCCN)NC(=O)[C@H](CO)NC(=O)[C@H](CCCCN)NC(=O)[C@H](CCCNC(=N)N)NC(=O)[C@H](Cc1ccccc1)NC(=O)[C@H](Cc1ccccc1)NC(=O)[C@H](CC(=O)O)NC(=O)CNC(=O)[C@H](CC(C)C)NC(=O)[C@@H](N)CC(C)C)C(=O)NCC(=O)N[C@@H](CCCCN)C(=O)N[C@@H](CCC(=O)O)C(=O)N[C@@H](Cc1ccccc1)C(=O)N[C@@H](CCCCN)C(=O)N[C@@H](CCCNC(=N)N)C(=O)N[C@H](C(=O)N[C@H](C(=O)N[C@@H](CCC(N)=O)C(=O)N[C@@H](CCCNC(=N)N)C(=O)N[C@H](C(=O)N[C@@H](CCCCN)C(=O)N[C@@H](CC(=O)O)C(=O)N[C@@H](Cc1ccccc1)C(=O)N[C@@H](CC(C)C)C(=O)N[C@@H](CCCNC(=N)N)C(=O)N[C@@H](CC(N)=O)C(=O)N[C@@H](CC(C)C)C(=O)N[C@H](C(=O)N1CCC[C@H]1C(=O)N[C@@H](CCCNC(=N)N)C(=O)N[C@H](C(=O)N[C@@H](CCC(=O)O)C(=O)N[C@@H](CO)C(=O)O)[C@@H](C)O)C(C)C)[C@@H](C)CC)C(C)C)[C@@H](C)CC` [LL-37], the “Minimal inhibitory concentration against S. aureus” value in the data set with S. aureus USA300 LAC [4] (10% TSB) is 50 µM (≈ 225 µg/mL); in the data set with S. aureus USA300 LAC [4] (50% TSB), above 50 µM; with S. aureus USA300 LAC [4] (100% MHB) it was above 50 µM; in the data set with S. aureus USA300 LAC [4] (100% TSB), above 50 µM. Also, the “MIC EC” value in the data set on E. coli ATCC25922 [5] was 3.1 to 6.2 µM. In addition, the “MIC KP” value in data set [6] is 6.2 µM (≈ 27.9 µg/mL). In addition, the “MIC PA” value with P. aeruginosa PAO1 [7] was above 50 µM. The HC50 with human red blood cells [8] was 170 µM.

Regarding `CCOc1ccc2ccccc2c1C(=O)N[C@@H]1C(=O)N2[C@@H]1SC(C)(C)[C@@H]2C(=O)O` [nafcillin, reference compound], the “MIC increase during serial passages” value with S. aureus USA300 LAC [9] was “over 30 fold”.

Consider `CCCCCCCCCC(=O)N[C@H](CCCCN)C(=O)N[C@H](CCCNC(=N)N)C(=O)N[C@@H](C(=O)N[C@H](Cc1c[nH]c2ccccc12)C(=O)N[C@H](CCC(N)=O)C(=O)N[C@H](CCCNC(=N)N)C(=O)N[C@@H](C(=O)N[C@H](CCCCN)C(N)=O)[C@H](C)CC)[C@H](C)CC` [Peptide C10-KR8d] (Decanoyl-[dK][dR][dI][dW][dQ][dR][dI][dK]-NH2), for which the “MIC KP” value in data set [1] was found to be 25 µM (≈ 32 µg/mL). Moreover, the “MIC PA” value against P. aeruginosa PAO1 [2] was determined as 6.2 µM (≈ 7.94 µg/mL). The HC50 with human red blood cells [10] is 300 µM. Also, the “stability to S. aureus V8 protease” value at S. aureus V8 protease was “resistant”. In addition, at fungal proteinase K, the “stability to fungal proteinase K” value is “resistant”. For the same compound, the “membrane permeation (propidium iodide fluorescence)” value in the data set on S. aureus USA300 LAC [11] was “able to permeate the membranes”. The “MIC increase during serial passages” value in the data set on S. aureus USA300 LAC [9] is “no changes”. Besides, the “relative toxicity to HaCaT cells” value in the data set on HaCaT cells was “slightly more toxic than C10-KR8”. Also, in the data set with C57BL/6 mice (10 mg/kg i.p., female C57BL/6 mice n=3, 5 days observation), the survival entry is given as “all mice survived”. The survival result in the data set on C57BL/6 mice (20 mg/kg i.p., female C57BL/6 mice n=3, 5 days observation) is reported as “all mice survived”. The survival result with C57BL/6 mice (40 mg/kg i.p., female C57BL/6 mice n=3, died in a day) is reported as “all mice died”. Further, in the data set on C57BL/6 mice (i.p., C57BL/6 mice, 20 mg/kg or more but less than 40 mg/kg), the “maximal tolerated dose (MTD)” value was at least 20 mg/kg. Besides, in the data set on S. aureus USA300 LAC [12], the “CFU decrease in kidney” value is “not in spleen and kidney”; the “CFU decrease in spleen” value is “not in spleen and kidney”. Moreover, in data set [13], the IL-10 level entry is “decrease”, the IL-17A level result is given as “up-regulation”, the MCP-1/CCL2 level entry was “up-regulation” and the TNFα level entry was “decrease”. The “Minimal inhibitory concentration (MIC)” value in the data set with S. aureus USA300 LAC [4] amounted to 3.1 µM (≈ 3.97 µg/mL).

Regarding `CCCCCCCCCC(=O)N[C@@H](CCCCN)C(=O)N[C@@H](CCCNC(=N)N)C(=O)N[C@H](C(=O)N[C@@H](Cc1c[nH]c2ccccc12)C(=O)N[C@@H](CCC(N)=O)C(=O)N[C@@H](CCCNC(=N)N)C(=O)N[C@H](C(=O)N[C@@H](CCCCN)C(N)=O)[C@@H](C)CC)[C@@H](C)CC` [Peptide C10-KR8] (Decanoyl-KRIWQRIK-NH2), the “MIC KP” value in data set [1] worked out at 50 µM (≈ 64 µg/mL). The HC50 with human red blood cells [10] came out at 300 µM. In addition, the “stability to S. aureus V8 protease” value at S. aureus V8 protease is reported as “except for S. aureus V8 protease”. For the same compound, in the data set with E. coli ATCC25922 [3], the “MIC EC” value is 12.5 µM (≈ 16 µg/mL). In the data set with S. aureus USA300 LAC [4], the “MIC SA” value lay in the range of 1.5 to 3.1 µM and the “Minimal inhibitory concentration (MIC)” value stood at 3.1 µM (≈ 3.97 µg/mL).

On to `CO[C@H]1/C=C/O[C@@]2(C)Oc3c(C)c(O)c4c(O)c(cc(O)c4c3C2=O)NC(=O)/C(C)=C\C=C\[C@H](C)[C@H](O)[C@@H](C)[C@@H](O)[C@@H](C)[C@H](OC(C)=O)[C@@H]1C` [rifamycin, reference compound], for which the “membrane permeation (propidium iodide fluorescence)” value in the data set with S. aureus USA300 LAC [11] is on record as “unable to achieve the same effect”.

`CCCCCCCC(=O)N[C@@H](CCCCN)C(=O)N[C@@H](CCCNC(=N)N)C(=O)N[C@H](C(=O)N[C@@H](Cc1c[nH]c2ccccc12)C(=O)N[C@@H](CCC(N)=O)C(=O)N[C@@H](CCCNC(=N)N)C(=O)N[C@H](C(=O)N[C@@H](CCCCN)C(=O)N[C@@H](CC(=O)O)C(=O)N[C@@H](Cc1ccccc1)C(N)=O)[C@@H](C)CC)[C@@H](C)CC` [Peptide C8-KR10] (Octanoyl-KRIWQRIKDF-NH2): the “MIC KP” value in [1] came to 25 µM (≈ 37.9 µg/mL). In addition, in the data set with P. aeruginosa PAO1 [2], the “MIC PA” value turned out to be 6.2 µM (≈ 9.39 µg/mL). Also, the “relative toxicity to HaCaT cells” value in the data set on HaCaT cells is on record as “slightly less toxic than C8-KR10d”. In addition, in the data set on E. coli ATCC25922 [3], the “MIC EC” value was 6.2 µM (≈ 9.39 µg/mL). Moreover, the “Minimal inhibitory concentration (MIC)” value in the data set with S. aureus USA300 LAC [4] was found to be 6.2 µM (≈ 9.39 µg/mL).
